Several values for one entry are separate records, joined by “and”; a condition that tells them apart may be missing. Equal values may be shown once.
Species: Mus musculus
Experiment: Antinociceptive activity by measuring inhibition of acetylcholine writhing in mouse
Format: functional
How it was run: (§1)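 ED50 determination: six animals per dose group, each dose tested on two or three separate occasions. Pooled data (total dose groups of 12 or 18 animals) analysed by regression to give ED50. Inflamed-paw pressure test in rats; acetylcholine-induced writhing in mice. Doses for the rat paw test given po.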

SMILES | ED50
C=CCN[C@@H]1C(c2ccccc2)=CC2CCC1C2 (some centres not stated) | 13.7 mg/kg
CCN(CC)[C@@H]1C(c2ccccc2)=CC2CCC1C2 (some centres not stated) | 2.4 mg/kg
C1=C(c2ccccc2)[C@@H](N2CCCC2)C2CCC1C2 (some centres not stated) | 19 mg/kg
CN[C@@H]1C(c2ccccc2)=CC2CCC1C2 (some centres not stated) | 4 mg/kg
CN(C)[C@@H]1C(c2ccccc2)=CC2CCC1C2 (some centres not stated) | 3.9 mg/kg
COc1cccc(C2=CC3CCC(C3)[C@@H]2N(C)C)c1 (some centres not stated) | 34.4 mg/kg
CCN(C)[C@@H]1C(c2ccccc2)=CC2CCC1C2 (some centres not stated) | 11.8 mg/kg
C1=C(c2ccccc2)[C@@H](NCC2CCCO2)C2CCC1C2 (some centres not stated) | > 30 mg/kg
COCCN[C@@H]1C(c2ccccc2)=CC2CCC1C2 (some centres not stated) | 27.7 mg/kg
C1=C(c2ccccc2)[C@@H](NCC2CC2)C2CCC1C2 (some centres not stated) | 4.1 mg/kg
CC(C)N[C@@H]1C(c2ccccc2)=CC2CCC1C2 (some centres not stated) | 15.4 mg/kg
CN(C)CCN[C@@H]1C(c2ccccc2)=CC2CCC1C2 (some centres not stated) | 31 mg/kg
CCN[C@@H]1C(c2ccccc2)=CC2CCC1C2 (some centres not stated) | 15.6 mg/kg
CCN(C)[C@@H]1C(c2cccc(OC)c2)=CC2CCC1C2 (some centres not stated) | 30.6 mg/kg
N[C@@H]1C(c2ccccc2)=CC2CCC1C2 (some centres not stated) | 8.3 mg/kg
CC(N)Cc1ccccc1 (configuration not stated) [AMPHETAMINE] | 1.6 mg/kg
COc1ccc2c3c1O[C@H]1[C@@H](O)C=C[C@H]4[C@@H](C2)N(C)CC[C@@]341 [CODEINE] | 10.3 mg/kg

These molecules were tested on Rattus norvegicus (assay: Behavioral stimulant activity in rat by peroral administration; Inactive).
Format: functional

SMILES | Dose
C1=C(c2ccccc2)[C@@H](NCCc2ccccc2)C2CCC1C2 (some centres not stated) | 50 mg/kg
COCCN(C)[C@@H]1C(c2ccccc2)=CC2CCC1C2 (some centres not stated) | 25 mg/kg
CCCN(C)[C@@H]1C(c2ccccc2)=CC2CCC1C2 (some centres not stated) | 25 mg/kg
CCN(C)[C@@H]1C(c2cccc(O)c2)=CC2CCC1C2 (some centres not stated) | 25 mg/kg
CC(C)N(C)[C@@H]1C(c2ccccc2)=CC2CCC1C2 (some centres not stated) | 25 mg/kg
C=CCN(C)[C@@H]1C(c2ccccc2)=CC2CCC1C2 (some centres not stated) | 25 mg/kg
C1=C(c2ccccc2)[C@@H](NCC2CCCO2)C2CCC1C2 (some centres not stated) | 50 mg/kg
C1=C(c2ccccc2)[C@@H](NCC2CC2)C2CCC1C2 (some centres not stated) | 25 mg/kg
CN(C)CCN(C)[C@@H]1C(c2ccccc2)=CC2CCC1C2 (some centres not stated) | 25 mg/kg
CN(C)CCN[C@@H]1C(c2ccccc2)=CC2CCC1C2 (some centres not stated) | 50 mg/kg
N[C@@H]1C(c2ccccc2)=CC2CCC1C2 (some centres not stated) | 25 mg/kg
COc1ccc2c3c1O[C@H]1[C@@H](O)C=C[C@H]4[C@@H](C2)N(C)CC[C@@]341 [CODEINE] | 50 mg/kg

These molecules were tested on Rattus norvegicus (assay: Behavioral stimulant activity in rat by sc administration; Marked CNS activity).
Format: functional

SMILES | Dose
N[C@@H]1C(c2ccccc2)=CC2CCC1C2 (some centres not stated) | 25 mg/kg

These molecules were tested on Rattus norvegicus (assay: Behavioral stimulant activity in rat by sc administration; Marked CNS stimulation).
Format: functional

SMILES | Dose
C1=C(c2ccccc2)[C@@H](N2CCCC2)C2CCC1C2 (some centres not stated) | 25 mg/kg and 50 mg/kg
CN(C)[C@@H]1C(c2ccccc2)=CC2CCC1C2 (some centres not stated) | 50 mg/kg
COc1cccc(C2=CC3CCC(C3)[C@@H]2N(C)C)c1 (some centres not stated) | 50 mg/kg
CCN(C)[C@@H]1C(c2ccccc2)=CC2CCC1C2 (some centres not stated) | 25 mg/kg
CCN[C@@H]1C(c2ccccc2)=CC2CCC1C2 (some centres not stated) | 50 mg/kg
CC(N)Cc1ccccc1 (configuration not stated) [AMPHETAMINE] | 12.5 mg/kg

What follows are molecules tested on Rattus norvegicus (assay: Behavioral stimulant activity in rat by sc administration; Moderate CNS stimulation).
Format: functional

SMILES | Dose
C=CCN[C@@H]1C(c2ccccc2)=CC2CCC1C2 (some centres not stated) | 50 mg/kg

Each molecule was assayed on Rattus norvegicus (assay: Behavioral stimulant activity in rat by sc administration; Slight to moderate CNS stimulation).
Format: functional

SMILES | Dose
CN(CC1CC1)[C@@H]1C(c2ccccc2)=CC2CCC1C2 (some centres not stated) | 50 mg/kg
CCN(CC)[C@@H]1C(c2ccccc2)=CC2CCC1C2 (some centres not stated) | 25 mg/kg
CCCN[C@@H]1C(c2ccccc2)=CC2CCC1C2 (some centres not stated) | 25 mg/kg
CCN[C@@H]1C(c2ccccc2)=CC2CCC1C2 (some centres not stated) | 25 mg/kg
CC(N)Cc1ccccc1 (configuration not stated) [AMPHETAMINE] | 6.25 mg/kg

Species: Rattus norvegicus
Experiment: Antinociceptive activity by measuring in flamed paw pressure threshold in rat
Format: functional
How it was run: as §1

SMILES | ED50
C1=C(c2ccccc2)[C@@H](NCCc2ccccc2)C2CCC1C2 (some centres not stated) | > 30 mg/kg
CN(CC1CC1)[C@@H]1C(c2ccccc2)=CC2CCC1C2 (some centres not stated) | > 30 mg/kg
COCCN(C)[C@@H]1C(c2ccccc2)=CC2CCC1C2 (some centres not stated) | > 30 mg/kg
C=CCN[C@@H]1C(c2ccccc2)=CC2CCC1C2 (some centres not stated) | 11 mg/kg
CCN(CC)[C@@H]1C(c2ccccc2)=CC2CCC1C2 (some centres not stated) | > 30 mg/kg
C1=C(c2ccccc2)[C@@H](N2CCCC2)C2CCC1C2 (some centres not stated) | 15.7 mg/kg
CN[C@@H]1C(c2ccccc2)=CC2CCC1C2 (some centres not stated) | 13.4 mg/kg
CN(C)[C@@H]1C(c2ccccc2)=CC2CCC1C2 (some centres not stated) | 2.9 mg/kg
CCCN(C)[C@@H]1C(c2ccccc2)=CC2CCC1C2 (some centres not stated) | > 30 mg/kg
COc1cccc(C2=CC3CCC(C3)[C@@H]2N(C)C)c1 (some centres not stated) | 7.8 mg/kg
CCN(C)[C@@H]1C(c2cccc(O)c2)=CC2CCC1C2 (some centres not stated) | > 30 mg/kg
CC(C)N(C)[C@@H]1C(c2ccccc2)=CC2CCC1C2 (some centres not stated) | > 30 mg/kg
C=CCN(C)[C@@H]1C(c2ccccc2)=CC2CCC1C2 (some centres not stated) | > 30 mg/kg
CCN(C)[C@@H]1C(c2ccccc2)=CC2CCC1C2 (some centres not stated) | 1.4 mg/kg
C1=C(c2ccccc2)[C@@H](NCC2CCCO2)C2CCC1C2 (some centres not stated) | > 30 mg/kg
C1=C(c2ccccc2)[C@@H](NCC2CC2)C2CCC1C2 (some centres not stated) | > 30 mg/kg
CCCN[C@@H]1C(c2ccccc2)=CC2CCC1C2 (some centres not stated) | > 30 mg/kg
CC(C)N[C@@H]1C(c2ccccc2)=CC2CCC1C2 (some centres not stated) | > 30 mg/kg
CN(C)CCN(C)[C@@H]1C(c2ccccc2)=CC2CCC1C2 (some centres not stated) | > 30 mg/kg
CN(C)CCN[C@@H]1C(c2ccccc2)=CC2CCC1C2 (some centres not stated) | 18.1 mg/kg
CCN[C@@H]1C(c2ccccc2)=CC2CCC1C2 (some centres not stated) | 3.1 mg/kg
CCN(C)[C@@H]1C(c2cccc(OC)c2)=CC2CCC1C2 (some centres not stated) | 10.4 mg/kg
N[C@@H]1C(c2ccccc2)=CC2CCC1C2 (some centres not stated) | > 10 mg/kg
CC(N)Cc1ccccc1 (configuration not stated) [AMPHETAMINE] | 2.1 mg/kg
COc1ccc2c3c1O[C@H]1[C@@H](O)C=C[C@H]4[C@@H](C2)N(C)CC[C@@]341 [CODEINE] | 5.7 mg/kg
